Results on 19 compounds are retold here after ChEMBL document CHEMBL3414569, “Amino acid modified xanthone derivatives: novel, highly promising membrane-active antimicrobials for multidrug-resistant Gram-positive bacterial infections” (J Med Chem, 2015).

Values after ≈ are worked out from the molar mass of the structure shown.

Data set [1] concerns Staphylococcus aureus. The data set can be described thus: Antimicrobial activity against Staphylococcus aureus DM4001 by broth macrodilution method. Type of data set: functional. In outline:
(§1)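 Broth macrodilution MIC in Mueller Hinton broth following CLSI guidelines. Inoculum was prepared by direct colony suspension from an 18−20 h tryptic soy agar plate.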

Data set [2] has as its system Staphylococcus aureus. The data set can be described thus: Antimicrobial activity against methicillin resistant Staphylococcus aureus DM21455 by broth macrodilution method. Type of data set: functional. In outline: as §1
Data set [3] relates to Staphylococcus aureus. The data set can be described thus: Antimicrobial activity against methicillin resistant Staphylococcus aureus DM09809R by broth macrodilution method. Format: functional. The gist of the method: as §1
The nature of data set [4]: Induction of hemolysis in New Zealand white rabbit RBC after 1 hr. Type of data set: cell-based, Oryctolagus cuniculus, Erythrocyte. The note with it: for HC50 at 1 h: New Zealand white, red blood cells (RBC). In outline:
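Fresh red blood cells isolated from New Zealand white rabbits. Lysis measured over a compound concentration series; HC50 taken as the concentration lysing 50% of RBCs.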

The test system of another data set is Bacillus cereus. The data set can be described thus: Antimicrobial activity against Bacillus cereus ATCC 11778 by broth macrodilution method. Format: functional. The gist of the method: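 CLSI broth macrodilution in Mueller Hinton broth. Inoculum was made by direct colony suspension from colonies on an 18−20 h tryptic soy agar plate. The value is the MIC.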

In data set [5] the test system is Staphylococcus aureus. The data set is described as follows: Antimicrobial activity against Staphylococcus aureus ATCC 29213 at 0.5 times MIC measured after 17 passages by multistep passage drug resistance selection study relative to wild type Staphylococcus aureus ATCC 29213 before passage. Format: functional. The gist of the method:
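Multipassage selection in S. aureus ATCC29213 across an eight-concentration dilution series. Growth was read after 20−22 h. Bacteria growing at 0.5 × MIC were repassaged into a fresh series, 17 passages in total. Resistance was defined as a more than 4-fold rise over the initial MIC.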

The test system of data set [6] is Staphylococcus aureus. The data set is described as follows: Antimicrobial activity against Staphylococcus aureus ATCC 29213 by broth macrodilution method. Format: functional. The gist of the method:
as §1

The nature of data set [7]: Selectivity index, ratio of HC50 for induction of hemolysis in New Zealand white rabbit RBC to MIC for Staphylococcus aureus DM21455.
The nature of data set [8]: Selectivity index, ratio of HC50 for induction of hemolysis in New Zealand white rabbit RBC to MIC for Staphylococcus aureus DM4001.
A short description of data set [9]: Selectivity index, ratio of HC50 for induction of hemolysis in New Zealand white rabbit RBC to MIC for Staphylococcus aureus DM09809R.
Data set [10] in a line: Selectivity index, ratio of HC50 for induction of hemolysis in New Zealand white rabbit RBC to MIC for Bacillus cereus ATCC 11778.
Data set [11] deals with Staphylococcus aureus. The data set is described as follows: Antimicrobial activity against Staphylococcus aureus ATCC 29213 in absence of 4% BSA by broth macrodilution method. Type of data set: functional. The gist of the method:
as §1

The subject of data set [12] is Staphylococcus aureus. The data set can be described thus: Antimicrobial activity against methicillin resistant Staphylococcus aureus DM21455 in absence of 4% BSA by broth macrodilution method. Type of data set: functional. In outline: as §1
Data set [13] has as its system Staphylococcus aureus. The data set is described as follows: Antimicrobial activity against methicillin resistant Staphylococcus aureus DM21455 in presence of 4% BSA by broth macrodilution method. Type of data set: functional. In outline:
(§2)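 MIC by CLSI broth macrodilution in Mueller Hinton broth, with BSA added to the bacterial suspension at a final 4% w/v. Inoculum was made by direct colony suspension from an 18−20 h tryptic soy agar plate.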

For data set [14], the system named is Staphylococcus aureus. The data set is described as follows: Antimicrobial activity against Staphylococcus aureus ATCC 29213 in presence of 4% BSA by broth macrodilution method. Type of data set: functional. The gist of the method: as §2
Data set [15] relates to Staphylococcus aureus. The data set can be described thus: Antimicrobial activity against Staphylococcus aureus ATCC 29213 infected in mouse cornea infection model assessed as reduction in viable bacterial count at 0.3% solution applied topically 5 times/day dosed 1 day after infection relative to control. Format: functional. In outline: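 Mouse cornea given three superficial 1 mm scratches on one eye under ketamine/xylazine, then 10 μL of S. aureus ATCC 29213 suspension (1 × 10^8 CFU/mL in USP phosphate buffer) applied topically. Treated topically 5 times/day from day 1 postinfection; PBS negative control; 4 mice/group killed on days 1, 2 and 3. Corneas homogenized in 0.9% NaCl with 0.25% BSA, plated in duplicate on TSA (48 h, 35 °C); log10 CFU/cornea.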

The nature of data set [16]: Retention time of the compound. Type of data set: physicochemical. The gist of the method: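 Reverse-phase HPLC of 20 μL injections of a 10 μg/mL sample at 1 mL/min. Gradient: 5−55% ACN over 5 min, then 55−95% over 15 min.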

On to `O=c1c2ccc(OCCCCBr)cc2oc2cc(OCCCCBr)cc(O)c12`, for which the MIC (in general, the lowest concentration found to suppress growth) in the data set on Staphylococcus aureus [1] is more than 50 µg/mL.
Turning to `COC(=O)C(CCCCN)NC(=O)COc1cc2oc3cc(OCC(=O)NC(CCCCN)C(=O)OC)c(OC)c(CC=C(C)C)c3c(=O)c2c(O)c1CC=C(C)C` (centres undefined), the MIC in the data set on Staphylococcus aureus [2] turned out to be 12 µg/mL (≈ 14.8 µM); with Staphylococcus aureus [3], 6 µg/mL (≈ 7.4 µM); in the data set on Staphylococcus aureus [1], 6 µg/mL (≈ 7.4 µM); against Bacillus cereus, 12 µg/mL (≈ 14.8 µM). Moreover, in data set [4], the HC50 (usually the concentration giving 50% haemolysis) at 1 h amounted to 39 µg/mL.
For `CCN(CC)CCCCOc1ccc2c(=O)c3c(O)cc(OCCCCN(CC)CC)cc3oc2c1`, the MIC in the data set with Staphylococcus aureus [1] was more than 50 µg/mL.
The same measure, in the same setting: the value for `CCN(CC)CCCCOc1cc2oc3cc(OCCCCN(CC)CC)c(OC)c(CCC(C)C)c3c(=O)c2c(O)c1CCC(C)C` was 3 µg/mL (≈ 4.48 µM).
As for `CCn1cc(C(=O)O)c(=O)c2cc(F)c(N3CCNCC3)cc21` [NORFLOXACIN], the Ratio in the data set with Staphylococcus aureus [5] was found to be 64. This compound yielded an MIC against Staphylococcus aureus [6] of 2 µg/mL (≈ 6.26 µM).
Regarding `COc1c(O)cc2oc3cc(O)c(CC=C(C)C)c(O)c3c(=O)c2c1CC=C(C)C` [MANGOSTIN], the MIC against Staphylococcus aureus [2], in the data set with Staphylococcus aureus [3], in the data set with Staphylococcus aureus [1] and against Bacillus cereus was 2 µg/mL (≈ 4.87 µM) in each case. For the same compound, the Selectivity Index in data set [7], in data set [8], in data set [9] and in data set [10] was 5 in each case.
In turn, `O=c1c2ccc(O)cc2oc2cc(O)cc(O)c12` had an MIC against Staphylococcus aureus [1] of more than 50 µg/mL.
For “H-GIGKFLKKAKKFGKAFVKILKK-NH2 [PEXIGANAN]”, the MIC against Staphylococcus aureus [2] was 12.5 µg/mL; in the data set on Staphylococcus aureus [3] it was 25 µg/mL; against Staphylococcus aureus [11], 12.5 µg/mL; against Staphylococcus aureus [12], 12.5 µg/mL; in the data set with Staphylococcus aureus [1] it was 12.5 µg/mL; in the data set on Staphylococcus aureus [13], 200 µg/mL. In addition, the values for the MIC in the data set on Bacillus cereus and in the data set with Staphylococcus aureus [14] were 12.5 µg/mL and 200 µg/mL, respectively. The Selectivity Index in data set [7], in [8], in data set [9] and in [10] was 2 each time. The HC50 at 1 h in [4] turned out to be 120 µg/mL.
Regarding `CCCCCCCCNCCC[C@@H](C)[C@H]1CC[C@H]2[C@H]3[C@H](OCCCN)C[C@H]4C[C@H](OCCCN)CC[C@]4(C)[C@H]3C[C@H](OCCCN)[C@]12C`, the MIC in the data set with Staphylococcus aureus [2], with Staphylococcus aureus [3], against Staphylococcus aureus [1] and against Bacillus cereus was 0.4 µg/mL (≈ 0.591 µM) throughout. In addition, the Selectivity Index in [7], in [8], in data set [9] and in data set [10] was 73 throughout. In addition, the MHC in [4] (erythrocyte, 1 h) worked out at 29 µg/mL.
In the case of `COc1c(OCC(=O)O)cc2oc3cc(OCC(=O)O)c(CC=C(C)C)c(O)c3c(=O)c2c1CC=C(C)C`, the MIC in the data set with Staphylococcus aureus [2], against Staphylococcus aureus [3], against Staphylococcus aureus [1] and with Bacillus cereus was more than 50 µg/mL each time. For the same compound, the HC50 at 1 h in data set [4] was more than 400 µg/mL.
Turning to `COc1c(N2CCNC(C)C2)c(F)cc2c(=O)c(C(=O)O)cn(C3CC3)c12` (centres undefined) [GATIFLOXACIN], the results for the Ratio in the data set with Staphylococcus aureus [15] and in the data set with Staphylococcus aureus [5] were 2.06 and 64, respectively. Besides, it took 0.1 µg/mL (≈ 0.266 µM) to inhibit growth in the data set with Staphylococcus aureus [6] (MIC).
Regarding `COc1c(OCC(=O)N[C@@H](CCCNC(=N)N)C(N)=O)cc2oc3cc(OCC(=O)N[C@@H](CCCNC(=N)N)C(N)=O)c(CC=C(C)C)c(O)c3c(=O)c2c1CC=C(C)C`, the MIC against Staphylococcus aureus [2] stood at 1 µg/mL (≈ 1.19 µM); against Staphylococcus aureus [3], 6 µg/mL (≈ 7.17 µM); against Staphylococcus aureus [1], 6 µg/mL (≈ 7.17 µM); in the data set with Bacillus cereus it was 6 µg/mL (≈ 7.17 µM). Further, the Selectivity Index is 128 in data set [7], 13 in data set [8], 13 in data set [9] and 13 in data set [10]. Besides, the 50% haemolytic concentration (HC50) at 1 h in [4] turned out to be 128 µg/mL. Also, in data set [16], the Retention_time was found to be 7.4 min.
Turning to `COc1c(OCC(=O)N[C@@H](CCCNC(=N)N)C(=O)OC(C)(C)C)cc2oc3cc(OCC(=O)N[C@@H](CCCNC(=N)N)C(=O)OC(C)(C)C)c(CC=C(C)C)c(O)c3c(=O)c2c1CC=C(C)C`, the MIC in the data set on Staphylococcus aureus [2], in the data set with Staphylococcus aureus [3], against Staphylococcus aureus [1] and against Bacillus cereus was 12 µg/mL (≈ 12.6 µM) each time. The Selectivity Index in [7], in data set [8], in data set [9] and in [10] was 7 throughout. The compound also returned an HC50 at 1 h in [4] of 79 µg/mL. Also, the Retention_time in data set [16] was found to be 9.51 min.
For `CCOC(=O)[C@H](CCCNC(=N)N)NC(=O)COc1cc2oc3cc(OCC(=O)N[C@@H](CCCNC(=N)N)C(=O)OCC)c(OC)c(CC=C(C)C)c3c(=O)c2c(O)c1CC=C(C)C`, the MIC was found to be 6 µg/mL (≈ 6.7 µM) with Staphylococcus aureus [2], 12 µg/mL (≈ 13.4 µM) against Staphylococcus aureus [3], 6 µg/mL (≈ 6.7 µM) in the data set on Staphylococcus aureus [1] and 12 µg/mL (≈ 13.4 µM) in the data set with Bacillus cereus. Besides, the Selectivity Index in data set [7] stood at 9; in data set [8] it was 9; in data set [9] it was 5; in [10], 5. Also, the HC50 at 1 h in data set [4] came out at 56 µg/mL. The Retention_time in [16] came out at 8.38 min.
In the data set on Staphylococcus aureus [1], `COc1c(OCCCCBr)cc2oc3cc(OCCCCBr)c(CCC(C)C)c(O)c3c(=O)c2c1CCC(C)C` displayed an MIC of more than 50 µg/mL.
As to `COC(=O)C(Cc1cnc[nH]1)NC(=O)COc1cc2oc3cc(OCC(=O)NC(Cc4cnc[nH]4)C(=O)OC)c(OC)c(CC=C(C)C)c3c(=O)c2c(O)c1CC=C(C)C` (centres undefined), the MIC with Staphylococcus aureus [2], against Staphylococcus aureus [3], against Staphylococcus aureus [1] and with Bacillus cereus was more than 50 µg/mL each time. The compound further had an HC50 at 1 h in data set [4] of more than 400 µg/mL.
In turn, `COc1c(O)cc2oc3cc(O)c(CCC(C)C)c(O)c3c(=O)c2c1CCC(C)C` registered an MIC in the data set on Staphylococcus aureus [1] of 50 µg/mL (≈ 121 µM).
For `N=C(N)NCCCCC(=O)Nc1cc(C(F)(F)F)cc(NC(=O)c2cc(C(=O)Nc3cc(C(F)(F)F)cc(NC(=O)CCCCNC(=N)N)c3O[C@@H]3CCNC3)ncn2)c1O[C@@H]1CCNC1` [BRILACIDIN], the MIC against Staphylococcus aureus [2], in the data set with Staphylococcus aureus [3], in the data set on Staphylococcus aureus [1] and in the data set on Bacillus cereus was 4 µg/mL (≈ 4.27 µM) throughout. In addition, the Selectivity Index in data set [7], in [8], in data set [9] and in data set [10] was 44 in each case. The compound also showed an HC50 at 1 h in data set [4] of 175 µg/mL.
Take `CCCCCCCCCC(=O)N[C@@H](Cc1c[nH]c2ccccc12)C(=O)N[C@H](CC(N)=O)C(=O)N[C@@H](CC(=O)O)C(=O)N[C@@H]1C(=O)NCC(=O)N[C@@H](CCCN)C(=O)N[C@@H](CC(=O)O)C(=O)N[C@H](C)C(=O)N[C@@H](CC(=O)O)C(=O)NCC(=O)N[C@H](CO)C(=O)N[C@@H]([C@H](C)CC(=O)O)C(=O)N[C@@H](CC(=O)c2ccccc2N)C(=O)O[C@@H]1C`: the MIC against Staphylococcus aureus [11] is 0.39 µg/mL (≈ 0.241 µM); in the data set on Staphylococcus aureus [12] it was 0.39 µg/mL (≈ 0.241 µM); in the data set with Staphylococcus aureus [13], 6.25 µg/mL; with Staphylococcus aureus [14], 6.25 µg/mL.
